From ChEMBL document CHEMBL1150376, “Antitumor agents 260. New desmosdumotin B analogues with improved in vitro anticancer activity” (2008)
≈ marks a conversion by molar mass, not a printed value. Calls of active or inactive are those of the source. The rule behind the calls is not given here.

What was measured:
Type in all cases: functional
KB [1] = test: Cytotoxicity against human KB cells by sulforhodamine B assay; settings: read-out: ED50 (the source's name)
Summary of the method: (§1)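 Cells grown in RPMI-1640 with 25 mM HEPES, 0.25% sodium bicarbonate, 10% FBS and 100 µg/mL kanamycin. Freshly trypsinized cells were seeded at 1500-7500 per well, and compounds were added from DMSO-diluted stock. After 3 days, attached cells were fixed with cold 50% TCA, stained with 0.4% SRB, and read at 562 nm. ED50 is the mean of ≥3 independent determinations.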

[2] = Cytotoxicity against human KB-VIN cells by sulforhodamine B assay; settings: KBVIN, read-out: ED50 (the source's name); summary of the method: as §1
[3] = Selectivity index, ratio of ED50 for human KB cells to ED50 for vincristine-resistant human KB-VIN cells
Summary of the method: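 The ratio uses ED50 values from the 3-day SRB assay run in parallel on KB and vincristine-resistant KB-VIN cells. For each line, ED50 is the concentration giving 50% reduction in 562 nm absorbance relative to untreated cells, averaged over ≥3 independent determinations.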

HCT-8 = test: Cytotoxicity against human HCT8 cells by sulforhodamine B assay; settings: for EC50: read-out: ED50 (the source's name); summary of the method: as §1
PC-3 = test: Cytotoxicity against human PC3 cells by sulforhodamine B assay; settings: for EC50: read-out: ED50 (the source's name); summary of the method: as §1
MCF7 = test: Cytotoxicity against human MCF7 cells by sulforhodamine B assay; settings: read-out: ED50 (the source's name); summary of the method: as §1
A549 = test: Cytotoxicity against human A549 cells by sulforhodamine B assay; settings: for EC50: read-out: ED50 (the source's name); summary of the method: as §1
KB [4] = test: Cytotoxicity against human KB cells at 20 ug/mL by sulforhodamine B assay

Structure (SMILES)	EC50 (KB [1])	EC50 [2]	Ratio ED50 [3]	EC50 (HCT-8)	EC50 (PC-3)	EC50 (MCF7)	EC50 (A549)	Activity (KB [4])	Activity (HCT-8)	Activity (PC-3)	Activity (A549)
COC1=C(C)C(O)=C2C(=O)C=C(c3ccccc3)OC2C1(C)C (configuration not stated)	38.5 µg/mL (≈ 123 µM)	23 µg/mL (≈ 73.6 µM)	1.7								
CCC1=C(O)c2c(occ(-c3ccccc3)c2=O)C(CC)(CC)C1=O	16 µg/mL (≈ 47.3 µM)	3.5 µg/mL (≈ 10.3 µM)	4.6	12 µg/mL (≈ 35.5 µM)	> 20 µg/mL	10 µg/mL (≈ 29.6 µM)	18 µg/mL (≈ 53.2 µM)				
CCc1ccc(-c2cc(=O)c3c(O)c(CC)c(O)c(CC)c3o2)cc1	> 20 µg/mL	5 µg/mL (≈ 14.8 µM)	>4								
COC1=CC(O)=C2C(=O)C=C(c3ccccc3)OC2C1(C)C (configuration not stated)	1.8 µg/mL (≈ 6.03 µM)	1.8 µg/mL (≈ 6.03 µM)	1								
CC1=C(O)c2c(oc(-c3c(C)cc(C)cc3C)cc2=O)C(C)(C)C1=O [2,4,6-TRIMETHYL DESMOSDUMOTIN B]		5.82 µg/mL (≈ 17.2 µM)	>3.4					<50%			
CCC1=C(O)c2c(oc(-c3cccc4ccccc34)cc2=O)C(CC)(CC)C1=O [2-(NAPHTHALEN-1-YL)-6,8,8-TRIETHYL DESMOSDUMOTIN B]	0.6 µg/mL (≈ 1.54 µM)	0.3 µg/mL (≈ 0.772 µM)	2	0.4 µg/mL (≈ 1.03 µM)	0.4 µg/mL (≈ 1.03 µM)	0.2 µg/mL (≈ 0.515 µM)	0.6 µg/mL (≈ 1.54 µM)				
CC1=C(O)c2c(oc(-c3cccc4ccccc34)cc2=O)C(C)(C)C1=O [2-(NAPHTHALEN-1-YL)DESMOSDUMOTIN B]	0.51 µg/mL (≈ 1.47 µM)	0.16 µg/mL (≈ 0.462 µM)	3.2	0.4 µg/mL (≈ 1.15 µM)	0.5 µg/mL (≈ 1.44 µM)	0.6 µg/mL (≈ 1.73 µM)	0.6 µg/mL (≈ 1.73 µM)				
CC1=C(O)c2c(oc(-c3ccccc3C)cc2=O)C(C)(C)C1=O [2-METHYL DESMOSDUMOTIN B]	37.3 µg/mL (≈ 120 µM)	1.75 µg/mL (≈ 5.64 µM)	21.3								
CC1=C(O)c2c(oc(-c3cc(C)cc(C)c3)cc2=O)C(C)(C)C1=O [3,5-DIMETHYL DESMOSDUMOTIN B]	53 µg/mL (≈ 164 µM)	2.91 µg/mL (≈ 8.97 µM)	18.2								
CCc1ccc(-c2cc(=O)c3c(o2)C(C)(C)C(=O)C(C)=C3O)cc1 [4-ETHYL DESMOSDUMOTIN B]	20 µg/mL (≈ 61.7 µM)	1.54 µg/mL (≈ 4.75 µM)	13								
CC1=C(O)c2c(oc(-c3ccc(C)cc3)cc2=O)C(C)(C)C1=O [4-METHYL DESMOSDUMOTIN B]	22.5 µg/mL (≈ 72.6 µM)	1.09 µg/mL (≈ 3.51 µM)	20.7								
CCC1=C(O)c2c(oc(-c3ccccc3)cc2=O)C(CC)(CC)C1=O [6,8,8-TRIETHYL DESMOSDUMOTIN B]	> 80 µg/mL	0.36 µg/mL (≈ 1.06 µM)	>222			> 20 µg/mL			inactive	inactive	inactive
CCC1=C(O)c2c(oc(-c3cc4ccccc4c4ccccc34)cc2=O)C(CC)(CC)C1=O [6,8,8-TRIETHYL-2-(PHENANTHREN-9-YL) DESMOSDUMOTIN B]	5 µg/mL (≈ 11.4 µM)	4.3 µg/mL (≈ 9.81 µM)	1.2	5.6 µg/mL (≈ 12.8 µM)	6 µg/mL (≈ 13.7 µM)	4 µg/mL (≈ 9.12 µM)	8 µg/mL (≈ 18.2 µM)				
CCC1=C(O)c2c(oc(-c3ccccc3C)cc2=O)C(CC)(CC)C1=O [6,8,8-TRIETHYL-2-METHYL DESMOSDUMOTIN B]	18 µg/mL (≈ 51.1 µM)	0.1 µg/mL (≈ 0.284 µM)									
CCC1=C(O)c2c(oc(-c3ccc(CC)cc3)cc2=O)C(CC)(CC)C1=O [6,8,8-TRIETHYL-4-ETHYL DESMOSDUMOTIN B]	8 µg/mL (≈ 21.8 µM)	0.025 µg/mL (≈ 0.0682 µM)	320								
CCC1=C(O)c2c(oc(-c3ccc(C)cc3)cc2=O)C(CC)(CC)C1=O [6,8,8-TRIETHYL-4-METHYL DESMOSDUMOTIN B]	13.8 µg/mL (≈ 39.2 µM)	0.03 µg/mL (≈ 0.0851 µM)	460	15 µg/mL (≈ 42.6 µM)	18 µg/mL (≈ 51.1 µM)	> 20 µg/mL	16 µg/mL (≈ 45.4 µM)				
CCC1=C(OC)C(CC)(CC)C2OC(c3ccccc3)=CC(=O)C2=C1O (configuration not stated) [6,8,8-TRIETHYL-7-METHOXY DESMOSDUMOTIN B]	20 µg/mL (≈ 56.4 µM)	15.5 µg/mL (≈ 43.7 µM)	1.3								
CCCC1=C(O)c2c(oc(-c3ccccc3)cc2=O)C(CCC)(CCC)C1=O [6,8,8-TRIPROPYL DESMOSDUMOTIN B]	4 µg/mL (≈ 10.5 µM)	0.63 µg/mL (≈ 1.66 µM)	6.4								
CCCC1=C(OC)C(CCC)(CCC)C2OC(c3ccccc3)=CC(=O)C2=C1O (configuration not stated) [6,8,8-TRIPROPYL-7-METHOXY DESMOSDUMOTIN B]	8.5 µg/mL (≈ 21.4 µM)	7 µg/mL (≈ 17.7 µM)	1.2								
CCC1=C(O)c2c(oc(-c3ccccc3)cc2=O)C(C)(C)C1=O [6-ETHYL-8,8-DIMETHYL DESMOSDUMOTIN B]	> 20 µg/mL	0.6 µg/mL (≈ 1.93 µM)	>33								
CC1=C(O)C(C)(C)c2oc(-c3ccccc3)cc(=O)c2C1=O [DESMOTUMOTIN B]	> 40 µg/mL	2 µg/mL (≈ 6.75 µM)	>20			> 20 µg/mL	> 20 µg/mL		inactive	inactive	
CC[C@]1(O)C[C@H]2CN(CCc3c([nH]c4ccccc34)[C@@](C(=O)OC)(c3cc4c(cc3OC)N(C=O)[C@H]3[C@@](O)(C(=O)OC)[C@H](OC(C)=O)[C@]5(CC)C=CCN6CC[C@]43[C@@H]65)C2)C1 [VINCRISTINE]	0.015 µg/mL (≈ 0.0182 µM)	7 µg/mL (≈ 8.49 µM)	0.002	0.02 µg/mL (≈ 0.0242 µM)	0.01 µg/mL (≈ 0.0121 µM)	0.01 µg/mL (≈ 0.0121 µM)	0.004 µg/mL (≈ 0.00485 µM)				
